pPAFAH FP inh: pPAFAH (human) enzyme inhibition | recombinant pPAFAH, FP-rhodamine probe fluorescence polarization | inhibition, % at 3.39 µM | actives 1.5% (n = 330,000) | AID 463082;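 active = inhibition above the mean inhibition across the screen plus 3 SD, cut at about 25% in these data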;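 also: inhibitors block binding of the rhodamine activity-based probe so polarization drops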
ARFGAP1 inh: rat ARFGAP1 inhibition; inhibition, % at 16.5 µM; actives 0.26% (n = 360,000); Arfgap1-stimulated ARF1 GTP hydrolysis, GDP FP detection;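 active = inhibition above a per-plate limit, mean inhibition of low control wells plus 3 SD, cut at about 25% in these data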
Target sequence (Q62848 1-136 limits assumed): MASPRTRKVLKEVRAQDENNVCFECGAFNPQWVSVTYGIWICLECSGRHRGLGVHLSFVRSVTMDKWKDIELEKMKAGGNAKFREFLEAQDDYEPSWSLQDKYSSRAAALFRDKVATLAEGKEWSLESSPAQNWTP
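Material: rat Arfgap1 GAP domain (His6, aa 1-136), purified enzyme. Also added: human ARF1(Δ1-17)-GTP substrate. Compound dosing: 16.5 µM single point, 1.26% DMSO. Timing: enzyme reaction 120 min at 25 °C after 20 min preincubation. Signal: GDP detection by fluorescence polarization. Read-out basis: percent inhibition of GAP-stimulated GDP formation, scaled between DMSO and no-Arfgap1 medians.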
ASAP1 inh: blocks human ASAP1-stimulated Arf1 GTP hydrolysis | GDP FP detection | inhibition, % at 16.5 µM | AID 624377 | actives 0.19% (n = 360,000); in the data active = inhibition above about 25%
PAFAH2 inh: PAFAH2 (human) inhibition; Q99487; recombinant PAFAH2, FP-rhodamine activity probe, fluorescence polarization; inhibition, % at 3.39 µM; actives 0.99% (n = 340,000); AID 492956;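 active = inhibition above the mean over all tested compounds plus 3 SD, cut at about 30% in these data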;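 also: inhibitors block probe labeling of enzyme so polarization drops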
PAFAH1B3 inh: PAFAH1B3 (human) inhibition; actives 0.28% (n = 340,000); Q15102; recombinant PAFAH1B3, FP-rhodamine probe, fluorescence polarization; inhibition, % at 3.39 µM;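 active = inhibition above the screen-wide average of all tested compounds plus 3 SD, cut at about 25% in these data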
PAFAH1B2 inh: PAFAH1B2 (human) inhibition; P68402; recombinant PAFAH1B2, FP-rhodamine activity probe, fluorescence polarization; inhibition, % at 3.39 µM; AID 492953; actives 1.2% (n = 340,000);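 active = inhibition above the mean of all tested compounds plus 3 SD, cut at about 24% in these data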
Target sequence (P68402 whole entry, looked up): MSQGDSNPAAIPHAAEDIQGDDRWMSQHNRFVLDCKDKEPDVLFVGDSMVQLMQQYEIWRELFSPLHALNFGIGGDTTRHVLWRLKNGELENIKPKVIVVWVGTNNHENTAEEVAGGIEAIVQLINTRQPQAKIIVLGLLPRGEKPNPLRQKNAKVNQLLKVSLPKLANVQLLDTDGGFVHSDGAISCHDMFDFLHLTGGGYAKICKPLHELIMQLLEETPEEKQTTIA
pPAFAH confirm: pPAFAH (human) inhibition, confirmed; shares compounds with pPAFAH FP inh; recombinant pPAFAH, FP-Rh probe fluorescence polarization; inhibition, % at 3.39 µM; actives 72% (n = 2,300); AID 463230;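 active = mean inhibition of the triplicate above the hit cutoff set for the earlier primary screen, cut at about 25% in these data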
Large screens that a line does not name were inactive (follow-up assays come after a bar, where shown). In the library only some 2.7% were active in any assay of this set; here they are far more common.

COc1ccc(-n2cc(-c3ccccc3)c3c(=O)[nH]cnc32)cc1	none
CCOC(=O)Cc1c(C)nc2c(-c3ccccc3)c[nH]n2c1=O	none
O=C(O)Cc1c[nH]c2cccc(O)c12	pPAFAH FP inh 47 | pPAFAH confirm inactive
Cc1ccn2c(=O)nc(SCC(=O)N3CCCC3)nc2c1	none
O=c1cc(-c2ccccc2)oc2cc(O)c(O)c(O)c12	pPAFAH FP inh 56 | pPAFAH confirm 69
CC1(C(=O)NS(=O)(=O)c2ccccc2C(F)(F)F)CCN1C(=O)COc1ccc(Cl)cc1 (stereo not drawn)	none (no result: pPAFAH FP inh, PAFAH2 inh, PAFAH1B3 inh, PAFAH1B2 inh)
CCNc1ccc(Br)cc(C(=O)/C=C/c2ccccc2Cl)c1=O	pPAFAH FP inh 46, PAFAH2 inh 36 | pPAFAH confirm 28
O=C(O)COc1cccc(/C=C2/SC(=S)N(Cc3ccccc3)C2=O)c1	pPAFAH FP inh 40 | pPAFAH confirm 33
FC(F)C(F)(F)C(F)(F)C(F)(F)c1cc(-c2ccccc2)n[nH]1	pPAFAH FP inh 56 | pPAFAH confirm 50
O=C1CCCN1C(=O)COc1cc(F)ccc1[N+](=O)[O-]	none
O=c1cc(-c2ccc(O)cc2)oc2c(O)c(O)c(O)c(O)c12	pPAFAH FP inh 37, PAFAH2 inh 69, PAFAH1B3 inh 52, PAFAH1B2 inh 26 | pPAFAH confirm 72
COc1ccc(NS(=O)(=O)c2cccc(C(=O)O)c2)cc1S(=O)(=O)N1CCOCC1	none
CCCCc1c(-c2ccccc2OC)ncn1Cc1ccccc1C	none (no result: pPAFAH FP inh, PAFAH2 inh, PAFAH1B3 inh, PAFAH1B2 inh)
O=C(O)c1cc(Cl)c2c(c1)[C@@H]1C=CC[C@@H]1[C@H](c1ccc(S(=O)(=O)N3CCOCC3)cc1)N2	pPAFAH FP inh 46, PAFAH2 inh 41 (no result: ARFGAP1 inh, ASAP1 inh) | pPAFAH confirm inactive
Cc1ccc(C(C)C)c(OCc2ccc(C(=O)N/N=C/c3ccc(O)c(O)c3)cc2)c1	pPAFAH FP inh 61, PAFAH1B3 inh 34 | pPAFAH confirm 84
COc1ccc(Nc2nc(N)nc(CSC(=S)N3CCOCC3)n2)cc1	none
Cc1ccc(NC(=O)COc2cccc(/C=C3\SC(=S)N(CCC(=O)O)C3=O)c2)cc1Cl	pPAFAH FP inh 40 | pPAFAH confirm 27
Cc1ccccc1NC(=O)c1sc2nc3c(c(-c4ccco4)c2c1N)CCC3	pPAFAH FP inh 36 | pPAFAH confirm inactive
Cc1cc(O)cc(=O)n1-c1cccc(C(F)(F)F)c1	none (no result: pPAFAH FP inh, PAFAH2 inh, PAFAH1B3 inh, PAFAH1B2 inh)
CCNC(=O)COC(=O)c1cc(-c2ccco2)nc2ccccc12	none
COc1ccc(CNC(=O)CC23CC4CC(CC(C4)C2)C3)cc1	none
CC(C)(C)OC(=O)N1CCC(C(=O)Nc2ccc(C(=O)N3CCCC3)cc2)CC1	none (no result: pPAFAH FP inh)
CCCCCCSC1=C(C#N)C(c2ccccc2)CC(=O)N1 (stereo not drawn)	none
CC(C)(C)S(=O)(=O)N1C[C@@H]2CC(=O)C(CCO)=C2[C@H]1CCO	none (no result: pPAFAH FP inh, PAFAH2 inh, PAFAH1B3 inh, PAFAH1B2 inh)
Cc1cc(/C=N/Nc2ccc([N+](=O)[O-])cn2)c(C)n1-c1ccc(C(=O)O)cc1	pPAFAH FP inh 54 | pPAFAH confirm inactive
COc1cc(C(=O)Oc2c(CN3CCOCC3)cc(Cl)c3cccnc23)cc(OC)c1OC	pPAFAH FP inh 40 (no result: ARFGAP1 inh, ASAP1 inh) | pPAFAH confirm inactive
O=C(N/N=C/c1ccc(O)c(O)c1)c1ccc(CSc2cccc3cccnc23)cc1	pPAFAH FP inh 69 | pPAFAH confirm 86
CC1=N/C(=C\c2ccc([N+](=O)[O-])cc2)C(=O)N1c1ccc(C)c(Cl)c1	none (no result: pPAFAH FP inh, PAFAH2 inh, PAFAH1B3 inh, PAFAH1B2 inh)
Cc1ccc(C2OC34CCCCCC3C(C#N)(C(=N)O4)C2(C#N)C#N)cc1 (stereo not drawn)	none
O=c1[nH]n2c(=O)c3c([nH]c2c1N=Nc1cccc(Cl)c1)CCC3	none
C=CCOc1ccc(C(=O)c2ccccc2)c(OCC(=O)NC2(C#N)CCCC2)c1	pPAFAH FP inh 35 | pPAFAH confirm inactive
CN(c1ccccc1)c1ccc(/C=C(\CCC(=O)O)c2nc3ccccc3s2)cc1[N+](=O)[O-]	pPAFAH FP inh 54, PAFAH2 inh 32, PAFAH1B2 inh 89 | pPAFAH confirm 58
O=C(NCc1ccccc1)C(c1cc2ccccc2o1)n1c(=O)c(-c2cc3ccccc3[nH]2)nc2ccccc21 (stereo not drawn)	none (no result: pPAFAH FP inh, PAFAH2 inh, PAFAH1B3 inh, PAFAH1B2 inh)
O=C(Cn1cnc([N+](=O)[O-])n1)c1ccc(O)c(O)c1	pPAFAH FP inh 56 | pPAFAH confirm inactive
